Casp6 inh – human caspase-6 inhibitors, primary screen, biochemical, VEID-R110 fluorescence, single point, set 2; purified caspase-6, Z-VEID-R110 cleavage fluorescence; inhibition, % at 12.5 µM; actives 0.53% (n = 350,000);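 active = mean inhibition across replicates at least about 35%, with every replicate also reaching that limit, limit read from the data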;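 note: 0% = median of neutral control wells and 100% = no fluorescence left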
TDP2 absorb – human TDP2 enzyme inhibitors, primary screen, biochemical, epi absorbance, recombinant enzyme; inhibition, % at 12.8 µM; actives 0.34% (n = 370,000); Tyrosyl-DNA phosphodiesterase 2 (Homo sapiens), O95551; AID 720702, 2013; T5PNP hydrolysis, p-nitrophenol absorbance 415 nm;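 active = inhibition above the mean of all tested compounds plus 3 SD, set per campaign, cut at about 25% in these data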;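 note: 0% = DMSO with enzyme and 100% = buffer with substrate but no TDP2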
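Read-out basis: percent inhibition. System: recombinant human TDP2. Buffer or medium: Mg2+-containing Tris-HCl buffer, pH 7.5. Repeats: single replicate. Timing: reaction 2 h, 37 °C. Benchmarks: high control without enzyme, low control DMSO plus TDP2. Probe or stimulus: 5 mM T5PNP. Doses: 12.8 µM only. Measured by: epi absorbance of p-nitrophenol freed from T5PNP by hydrolysis.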
NSD2 HMT inh – NSD2 histone methyltransferase inhibitors, primary screen, biochemical, AlphaScreen, single concentration, set 2; Histone-lysine N-methyltransferase NSD2 (Homo sapiens), O96028; NSD2 peptide methylation, 120 min; inhibition, % at 12.5 µM; actives 0.54% (n = 310,000); in the data active = inhibition above about 50%
Target sequence (O96028 whole entry, looked up): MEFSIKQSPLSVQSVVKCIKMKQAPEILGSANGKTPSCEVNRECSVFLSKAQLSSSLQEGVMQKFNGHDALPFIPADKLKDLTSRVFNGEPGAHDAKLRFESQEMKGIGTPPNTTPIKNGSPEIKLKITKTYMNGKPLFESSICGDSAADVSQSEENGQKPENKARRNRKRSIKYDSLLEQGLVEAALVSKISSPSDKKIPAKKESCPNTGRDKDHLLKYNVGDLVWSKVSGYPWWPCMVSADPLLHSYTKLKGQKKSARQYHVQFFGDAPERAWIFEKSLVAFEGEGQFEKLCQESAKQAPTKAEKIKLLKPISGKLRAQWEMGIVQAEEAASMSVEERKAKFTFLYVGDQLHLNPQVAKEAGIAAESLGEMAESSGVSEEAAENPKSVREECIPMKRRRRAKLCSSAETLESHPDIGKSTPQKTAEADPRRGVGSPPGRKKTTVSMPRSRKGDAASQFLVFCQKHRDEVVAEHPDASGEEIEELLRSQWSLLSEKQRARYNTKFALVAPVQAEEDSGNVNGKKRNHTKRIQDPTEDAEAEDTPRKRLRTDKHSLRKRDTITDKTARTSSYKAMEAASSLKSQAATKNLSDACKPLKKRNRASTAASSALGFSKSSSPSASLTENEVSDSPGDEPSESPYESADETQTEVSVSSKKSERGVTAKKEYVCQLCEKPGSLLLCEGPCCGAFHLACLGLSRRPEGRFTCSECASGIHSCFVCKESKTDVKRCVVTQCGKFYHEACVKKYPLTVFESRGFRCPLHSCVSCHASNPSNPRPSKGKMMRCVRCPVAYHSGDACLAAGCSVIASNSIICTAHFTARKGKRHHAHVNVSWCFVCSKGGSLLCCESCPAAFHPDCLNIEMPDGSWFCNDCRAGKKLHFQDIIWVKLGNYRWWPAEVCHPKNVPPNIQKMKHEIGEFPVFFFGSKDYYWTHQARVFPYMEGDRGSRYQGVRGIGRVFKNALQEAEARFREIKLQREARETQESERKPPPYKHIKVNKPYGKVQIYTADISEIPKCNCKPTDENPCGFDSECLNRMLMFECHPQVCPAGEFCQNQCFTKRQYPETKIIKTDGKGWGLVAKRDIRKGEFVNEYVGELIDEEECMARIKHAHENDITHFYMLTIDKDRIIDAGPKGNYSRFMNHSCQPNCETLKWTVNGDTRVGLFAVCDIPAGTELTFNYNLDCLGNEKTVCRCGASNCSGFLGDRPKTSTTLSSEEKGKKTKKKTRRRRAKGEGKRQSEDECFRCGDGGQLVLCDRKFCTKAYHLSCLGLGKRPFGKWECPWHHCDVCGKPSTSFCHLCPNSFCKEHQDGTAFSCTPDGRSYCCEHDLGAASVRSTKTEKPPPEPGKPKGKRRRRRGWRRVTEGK
LEDGF integ inh – blockers of LEDGF/p75-dependent integrase strand transfer – biochemical, TR-FRET, high throughput, primary screen | HIV-1 integrase (with human LEDGF/p75) | TR-FRET IN-LEDGF/p75 DNA integration, Eu/Cy5 | inhibition, % at 3.7 µM | actives 0.64% (n = 370,000);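 active = inhibition above the screen-wide mean plus 3 SD, cut at about 13% in these data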;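 note: signal is the Cy5 over europium emission ratio at 671 and 618 nm; 0% = plate median of compound wells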
UHRF1 MBD2 ctr – UHRF1 methylated DNA binding inhibitors, primary screen, counter-screen for MBD2 inhibitor project, biochemical, TR-FRET, human UHRF1, single concentration | E3 ubiquitin-protein ligase UHRF1 (Homo sapiens), Q96T88 | UHRF1 binding to methylated oligo | inhibition, % at 4.4 µM | actives 0.75% (n = 370,000) | AID 687016, 2013; in the data active = inhibition above about 21%;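 note: UHRF1 SRA domain binding a hemimethylated CpG hairpin DNA probe; 0% = median of test compound wells and 100% = reference inhibitor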
MBD2 inh – inhibitors of MBD2 binding to methylated DNA, primary screen, biochemical, TR-FRET, DNA-binding domain, human | MBD2 binding to methylated oligonucleotide | inhibition, % at 4.4 µM | actives 0.31% (n = 370,000); in the data active = inhibition above about 13%
Starred values were filed as active, the others as inactive. An excerpt weighted towards active compounds, which were near 1.8% of everything screened.

For CCCN(C)C[C@H]1Oc2cc(-c3ccc(C)cc3)ccc2S(=O)(=O)N([C@@H](C)CO)C[C@H]1C the results were Casp6 inh 0.
For Cc1ccc(S(=O)(=O)Nc2ccccc2C=Nc2cccc(C)c2C)cc1 the results were Casp6 inh 3, TDP2 absorb 4, NSD2 HMT inh -2, LEDGF integ inh 11, UHRF1 MBD2 ctr -2 and MBD2 inh -3.
`COCCNC(=O)COC(=O)c1cccnc1SC` gave Casp6 inh 5, TDP2 absorb -2, NSD2 HMT inh -8, LEDGF integ inh 2, UHRF1 MBD2 ctr 27* and MBD2 inh -1.
For CCN(C1CCCCC1)S(=O)(=O)c1ccc(OC)c(C)c1 the results were TDP2 absorb 5, NSD2 HMT inh -4, LEDGF integ inh -1, UHRF1 MBD2 ctr 24* and MBD2 inh 8.
C[C@@H]1CN([C@H](C)CO)C(=O)Cc2cc(NC(=O)Nc3ccc(C(F)(F)F)cc3)ccc2O[C@@H]1CN(C)C(=O)Nc1ccc(F)cc1 was read as Casp6 inh 1.
O=C(NCc1ccc(F)cc1)c1ccc(NC(=O)C2CCCO2)cc1 (stereo not drawn) was read as Casp6 inh -1, TDP2 absorb 23, NSD2 HMT inh 6, LEDGF integ inh -1, UHRF1 MBD2 ctr 38* and MBD2 inh 2.
`Cc1cccc(C)c1NC(=O)C(C1CC1)n1c(=O)c(-c2ccco2)nc2ccccc21` (stereo not drawn) gave Casp6 inh 36*, TDP2 absorb 5, LEDGF integ inh 1, UHRF1 MBD2 ctr -5 and MBD2 inh 3.
For O=C(NC[C@@H]1CC[C@H]2[C@H](CN2Cc2ccccc2F)O1)C1CC1 the results were Casp6 inh 0.
For Cc1ccc(N(C(=O)C2CCC(=O)N2)C2(C(=O)NC3CCCC3)CCCCC2)cc1 (stereo not drawn) the results were TDP2 absorb 5, NSD2 HMT inh 0, LEDGF integ inh 0, UHRF1 MBD2 ctr 78* and MBD2 inh -2.
O=C(CSc1ccc2c(c1)OCCO2)NCc1ccccc1 was read as Casp6 inh 38*, TDP2 absorb 4, NSD2 HMT inh -1, LEDGF integ inh 1, UHRF1 MBD2 ctr 7 and MBD2 inh -1.
`O=C(CSc1ccc(-c2cccnc2)nn1)N1CCCCCC1` gave Casp6 inh 0, TDP2 absorb 4, NSD2 HMT inh 3, LEDGF integ inh 2, UHRF1 MBD2 ctr -3 and MBD2 inh -2.
For Cc1ccc(Cn2cc(CN3CC(N4CCN(Cc5ccccc5F)CC4)CS3(=O)=O)nn2)cc1 (stereo not drawn) the results were Casp6 inh -1, TDP2 absorb -12, LEDGF integ inh -4, UHRF1 MBD2 ctr 10 and MBD2 inh 1.
For Cc1ccc(S(=O)(=O)N2CCN(CC(=O)Nc3ccnn3C3CCCC3)CC2)cc1 the results were Casp6 inh 39*, TDP2 absorb -9, NSD2 HMT inh 7, LEDGF integ inh 2, UHRF1 MBD2 ctr -1 and MBD2 inh 1.
`COc1ccc(/C=N/OCC(=O)N=Nc2c(O)[nH]c3ccc(Br)cc23)cc1` gave Casp6 inh -3, TDP2 absorb -3, NSD2 HMT inh -5, LEDGF integ inh 0, UHRF1 MBD2 ctr 21* and MBD2 inh 6.
O=C(CN1CCOCC1)N1CCCc2ccccc21 was read as Casp6 inh -1, TDP2 absorb 11, NSD2 HMT inh -1, LEDGF integ inh 1, UHRF1 MBD2 ctr -3 and MBD2 inh 2.
Screening O=C(Cn1c2ccc(F)cc2c2nc3n(c(=O)c21)CCS3)Nc1ccccc1F returned NSD2 HMT inh 2.
`CCOc1ccc(C(=O)Nc2ccc3c(c2)OCO3)cc1OCC` gave TDP2 absorb 5, NSD2 HMT inh 1, LEDGF integ inh 4, UHRF1 MBD2 ctr 25* and MBD2 inh 10.
Screening CCCN1CNC(=S)N(c2ccccc2C)C1 returned Casp6 inh 56*, TDP2 absorb 6, NSD2 HMT inh 1, LEDGF integ inh 2, UHRF1 MBD2 ctr 3 and MBD2 inh -4.
Screening COc1cc(SC)ccc1C(=O)OC(C)C(=O)NC1CCCC1 (stereo not drawn) returned Casp6 inh 38*, TDP2 absorb -1, NSD2 HMT inh -1, LEDGF integ inh 0, UHRF1 MBD2 ctr 5 and MBD2 inh 2.
`CSc1ccccc1NC(=O)COC(=O)/C=C/c1ccco1` gave Casp6 inh 41* and NSD2 HMT inh -1.
For NS(=O)(=O)c1cccc(NC(=O)c2ccc3nc[nH]c3c2)c1 the results were Casp6 inh 54*, TDP2 absorb -15, LEDGF integ inh 5, UHRF1 MBD2 ctr -2 and MBD2 inh -6.
For C[C@@H]1CN([C@@H](C)CO)C(=O)c2cc(C#CCN(C)C)cnc2O[C@H]1CN(C)C(=O)c1ccc(F)cc1 the results were Casp6 inh -14.
`O=S1(=O)CCOCCCN1Cc1ccccc1F` gave Casp6 inh 5, TDP2 absorb 6, LEDGF integ inh 1, UHRF1 MBD2 ctr 41* and MBD2 inh -3.
CCOC(=O)Cc1csc(NC(=O)c2c(C)noc2C)n1 was read as Casp6 inh 19, TDP2 absorb 1, NSD2 HMT inh 0, LEDGF integ inh 1, UHRF1 MBD2 ctr 24* and MBD2 inh 8.
Screening O=C1Nc2ccccc2CCc2ccccc21 returned Casp6 inh 0, TDP2 absorb 11, NSD2 HMT inh 24, LEDGF integ inh 0, UHRF1 MBD2 ctr 2 and MBD2 inh 1.
CC(C)CNc1ccc2c(c1)OC[C@H](CC(C)C)NS2(=O)=O was read as Casp6 inh 1, TDP2 absorb 9, LEDGF integ inh 3, UHRF1 MBD2 ctr 1 and MBD2 inh 0.
Screening COc1ccc([N+](=O)[O-])cc1NC(=O)C(C)Sc1nc(C)c(C)c(C)n1 (stereo not drawn) returned TDP2 absorb -4, NSD2 HMT inh -2, LEDGF integ inh 3, UHRF1 MBD2 ctr 61* and MBD2 inh -1.
For CC12CCC(C(=O)N(CC(O)CN3CCN(Cc4ccccc4)CC3)C1=O)C2(C)C (stereo not drawn) the results were Casp6 inh -26, TDP2 absorb 13, NSD2 HMT inh 14, LEDGF integ inh 2, UHRF1 MBD2 ctr 24* and MBD2 inh 9.
For CC(C)N(C[C@@H]1[C@H](c2ccccc2)[C@@H](CO)N1S(C)(=O)=O)C(=O)CN(C)C the results were Casp6 inh -1.

Compound activity deposited in PubChem by several laboratories.
